Results taken from ChEMBL document CHEMBL4699532, “Decoding the Papain Inhibitor from Streptomyces mobaraensis as Being Hydroxylated Chymostatin Derivatives: Purification, Structure Analysis, and Putative Biosynthetic Pathway” (J Nat Prod, 2020).

How the values were obtained:
Homo sapiens = organism: Homo sapiens; test: Binding affinity to chymotrypsin (unknown origin) assessed as change in melting temperature at 200 uM incubated for 15 mins by scanning fluorimetry
Procedure, shortened: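 20 μM chymotrypsin held on ice for 15 min with 200 μM inhibitor in 100 mM Tris pH 7.8, 10 mM CaCl2. Melting followed by tryptophan fluorescence at 330 and 350 nm during 1 °C/min heating (differential scanning fluorimetry), run in duplicate. Shift taken as difference from the enzyme's melting point.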

[1] = Inhibition of chymotrypsin (unknown origin) using sucAAPFamc substrate preincubated for 10 mins followed by addition of substrate and measured every 30 sec for 60 mins by fluorescence based assay; set-up: species or system Homo sapiens
Procedure, shortened: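 Chymotrypsin, 1.5 nM final (added as 15 nM stock), preincubated with inhibitor for 10 min at 30 °C in 100 mM Tris pH 7.8, 10 mM CaCl2. Started with sucAAPFamc (added as 15 μM stock). AMC release read every 30 s for 60 min (ex 350, em 450 nm), in triplicate. IC50 from fitted data.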

Papain = biological target: T1, Papain (Carica papaya, UniProt P00784); test: Inhibition of papaya papain using cbzFRamc substrate preincubated for 10 mins followed by addition of substrate and measured every 30 sec for 60 mins by fluorescence based assay
T1 sequence (P00784 whole entry): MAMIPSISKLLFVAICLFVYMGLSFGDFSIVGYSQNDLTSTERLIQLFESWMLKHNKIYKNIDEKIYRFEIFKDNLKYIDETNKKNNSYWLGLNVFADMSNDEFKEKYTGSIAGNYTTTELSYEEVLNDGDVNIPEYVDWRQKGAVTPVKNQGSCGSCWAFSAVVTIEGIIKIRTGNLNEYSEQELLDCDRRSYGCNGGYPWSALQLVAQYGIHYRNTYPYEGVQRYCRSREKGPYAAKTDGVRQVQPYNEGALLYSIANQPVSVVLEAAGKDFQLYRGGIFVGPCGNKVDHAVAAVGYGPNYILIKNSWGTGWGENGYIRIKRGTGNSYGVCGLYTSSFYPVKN
Procedure, shortened: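 Papain, 1.5 nM final (added as 15 nM stock), preincubated with inhibitor for 10 min at 30 °C in 50 mM phosphate pH 6.8, 10 mM EDTA, 2 mM DTT. Started with 50 μM cbzFRamc. AMC release read every 30 s for 60 min (ex 350, em 450 nm), in triplicate. IC50 from fitted data.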

Papain (Carica papaya) = biological target: T2, Papain (Carica papaya) (UniProt P00784); test: Binding affinity to papaya papain assessed as change in melting temperature at 200 uM incubated for 15 mins by scanning fluorimetry
T2 sequence (whole entry): T1 sequence (P00784 whole entry)
Procedure, shortened: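 Melting followed by tryptophan fluorescence at 330 and 350 nm during 1 °C/min heating (differential scanning fluorimetry), run in duplicate. Shift taken as difference from the enzyme's melting point.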

ΔTm (Homo sapiens) [°C] | IC50 [1] [nM] | IC50 (Papain) [nM] | ΔTm (Papain (Carica papaya)) [°C] | Structure (SMILES)
15.1 | 4.8 | 6.3 | 0.9 | CC(C)[C@H](NC(=O)[C@@H](NC(=O)N[C@@H](Cc1ccc(O)cc1)C(=O)O)[C@H]1CCNC(=N)N1)C(=O)N[C@H](C=O)Cc1ccc(O)cc1
1.7 | > 30000 | 3.4 | 0.9 | CC(C)[C@H](NC(=O)[C@H](CCCNC(=N)N)NC(=O)N[C@@H](Cc1ccccc1)C(=O)O)C(=O)N[C@H](C=O)CCCNC(=N)N [ANTIPAIN]
0.2 | > 30000 | 2.2 | 1 | CC(=O)N[C@@H](CC(C)C)C(=O)N[C@@H](CC(C)C)C(=O)N[C@H](C=O)CCCNC(=N)N [LEUPEPTIN]
13.5 | 7 | 17.8 | 0.9 | CC(C)[C@H](NC(=O)[C@@H](NC(=O)N[C@@H](Cc1ccc(O)cc1)C(=O)O)[C@H]1CCNC(=N)N1)C(=O)N[C@H](C=O)Cc1ccccc1
